The conditions of data set [1]: ref [51], [52]; cited from earlier work.
The nature of data set [2]: Formation constants with Mg2+. The class given is binding. The conditions noted are these: Mg^2+; I=0.15 M NaCl, T=298 K. The procedure, abridged: (§1)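 Complexes were studied by direct pH-potentiometric titration at 1:1 and 2:1 metal-to-ligand ratios, with 150–200 data pairs and 1 min equilibration per point. With metal in excess, titration continued until precipitate appeared (pH 7–9). Samples were at 25 °C, 0.15 M NaCl, under N2, with a calibrated electrode and [H+] corrected by the Irving method.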

For data set [3] the following is noted: Cu^2+, cited from earlier work; for log β [ML]/[M][L]: I=0.5 M, NaNO3, ref [57].
The conditions of data set [4]: Zn^2+, cited from earlier work.
A short description of data set [5]: Protonation constants by pH-potentiometric titration. The class given is physicochemical. The method, boiled down:
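Test compound (2.28 mM) titrated directly with standardized NaOH over pH 1.80–12.00. Samples were 6.00 mL, thermostatted at 25 °C, held at 0.15 M NaCl, stirred under N2. The electrode was calibrated with KH-phthalate (pH 4.005) and borax (pH 9.177) buffers. [H+] was obtained by the Irving method (pKw 13.820). Protonation constants come from fitting the pH-potentiometric data.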

The nature of data set [6]: Formation constants with Ca2+. Format: binding. The following applies: Ca^2+; I=0.15 M NaCl, T=298 K. The procedure, abridged: as §1
Data set [7] in a line: Formation constants with Zn2+. Format: binding. The conditions noted are these: Zn^2+; I=0.15 M NaCl, T=298 K. The procedure, abridged: as §1
Data set [8] is described as follows: Formation constants with Cu2+. The following applies: Cu^2+, I=0.15 M NaCl, T=298 K. The class given is binding.
Data set [9] is described as follows: Metabolic stability in mouse liver microsomes. The class given is in vitro ADME. The conditions noted are these: murine liver microsomes. The procedure, abridged: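 Male ICR/CD-1 mouse liver microsomes (0.25 mg) in 50 mM Tris pH 7.5 with test compound at 2 µM final (DMSO stock). Incubated at 37 °C with shaking and an NADPH-regenerating system (NADP, glucose-6-phosphate, G6P dehydrogenase). Time points were quenched with acetonitrile, 0.2% formic acid and tolbutamide internal standard; the T0 sample was quenched before compound or cofactors were added. Parent was measured by LC-MS/MS (223.1→180.1). Half-life = 0.693/slope of ln % remaining versus time.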

Data set [10] can be described thus: Metabolic stability in mouse hepatocytes. Format: in vitro ADME. The method, boiled down:
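Murine hepatocytes (1×10^6/mL) incubated with test compound (2 µM final, DMSO stock) for 0–240 min at 37 °C, 5% CO2. Reactions were quenched with two volumes of acetonitrile containing 0.15% formic acid and tolbutamide internal standard, then analysed by LC-MS/MS. % remaining is relative to T0. Half-life = 0.693/slope of ln % remaining versus time; CLint was taken from the slope of ln peak-area ratio versus time.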

The subject of data set [11] is FRDA cells. The following applies: at 125 nM; toxicity induced by BSO in FRDA cells; ref [5]; cited from earlier work.
The conditions of data set [12]: I=0.15 M, NaClO4; ref [45]; cited from earlier work.
For data set [13] the following is noted: Ca^2+, I=0.1 M, NaNO3, ref [54], cited from earlier work.
For data set [14] the following is noted: Mg^2+; I=0.5 M, KNO3; ref [53]; cited from earlier work.

Where two headings read alike, the source gives them in different places. Marks after values point to notes of the source that are not given here. Bounds are passed on as bounds.

The values that follow come from PMC6863055 (Dalton transactions (Cambridge, England : 2003), 2019).

As to `Oc1cccnc1` [3-pyridol], the “acidity constant of aromatic -OH functionality” value in data set [1] is recorded as 8.72.

As to `Oc1ccncc1` [4-pyridol], in [1], the “acidity constant of aromatic -OH functionality” value was 11.09.

Turning to `c1cc2nc(c1)CNCCNCCNC2` [L1, 3,6,9,15-tetraazabicyclo[9.3.1]penta-deca-1(15),11,13-triene], the “log β [ML]/[M][L]” value in [2] is 4.04(2). In addition, the “log β [ML]/[M][L][OH^−]” value in [3] (previously described by others, ref [47], [57], [58], [62]) is on record as 7.48^c. In addition, in [4] (I=0.5 M, KNO3, ref [47]), the “log β [ML]/[M][L]” value was 14.40^f and the “log β [ML]/[M][L][OH^−]” value was 8.50^f. Besides, in data set [5] (I=0.15 M NaCl, T=298 K), the “log K1^H (protonation constant)” value was 11.37 (1), the “log K2^H (protonation constant)” value is listed as 8.22(5) and the “∑ log KN-donors” value was 21.20. In addition, in [5] (I=0.15 M NaCl, T=298 K, for L2 and L3 the pyridol -OH), the “log K3^H (protonation constant)” value is listed as 1.61(5).

As to `Oc1cc2nc(c1)CNCCNCCNC2` [L2, 3,6,9,15-tetraazabicyclo[9.3.1]penta-deca-1(15),11,13-trien-13-ol], the “log β [MHL]/[M][L][H^+]” value in data set [6] is reported as 13.66(5). In addition, in [2], the “log β [MHL]/[M][L][H^+]” value is given as 13.53(2) and the “log β [ML]/[M][L]” value is listed as 4.96(1). Moreover, in [7], the “log β [MH2L]/[M][L][H^+]^2” value is 25.72(7), the “log β [MHL]/[M][L][H^+]” value is recorded as 23.02(3), the “log β [ML]/[M][L]” value was 17.18(7) and the “log β [ML]/[M][L][OH^−]” value is given as 8.92(9). In data set [8], the “log β [MHL]/[M][L][H^+]” value was 25.79(3), the “log β [ML]/[M][L]” value was 19.16(11) and the “log β [ML]/[M][L][OH^−]” value is 8.55(13). Further, in [8] (determined by direct UV-vis titration), the “log β [MH2L]/[M][L][H^+]^2” value is listed as 28.38(5)^a. In data set [9] (NADPH regenerating system, 2 µM), the “% of molecule retained at termination of the experiment” value was found to be 65%. The in vitro half-life entry in data set [9] (NADPH regenerating system, 2 µM, substrate depletion) is recorded as “greater than 120 min”. The clearance classification result in data set [9] (Phase I) is on record as “low-moderate clearance”. Moreover, in data set [10] (murine hepatocytes), the “calculated Clint” value is under 0.02 µL/min/million cells and the clearance classification entry is recorded as “low clearance”. The half-life result in [10] (murine hepatocytes 1×10^6/mL, 2 µM, 0–240 min) is reported as “greater than 240 min”. Also, in data set [10] (murine hepatocytes, 0–240 min), the “% depleted over the time course of the experiment” value is recorded as 2–9%. In data set [11], the “quenching of radical based toxicity” value is reported as 100%. Further, the “isoelectric point (pI)” value in [5] came out at 10.31. Also, in [5] (I=0.15 M NaCl, T=298 K), the “log K1^H (protonation constant)” value is 11.56(3), the “log K2^H (protonation constant)” value is 9.05(5), the “log K4^H (protonation constant)” value is 1.68(5) and the “∑ log KN-donors” value is given as 22.29. For the same compound, the “fraction of [H2(L2)]^+ species in solution” value in data set [5] (at biological pH) was 97%.

For the compound `C1CNCCNCCNCCN1` [cyclen], the “log K1^H (protonation constant)” value in data set [12] is recorded as 10.66. For the same compound, in data set [12], the “log K2^H (protonation constant)” value is recorded as 9.69. In addition, the “log K3^H (protonation constant)” value in data set [12] is recorded as 1.41. Moreover, the “∑ log KN-donors” value in [12] is 21.76. Further, the “log β [ML]/[M][L]” value in data set [3] was 23.3; in [3] (listed as Cyclen), 23.3^d; in data set [13] it was 3.12; in data set [13] (listed as Cyclen), 3.12^b; in data set [14], 2.25^a; in data set [4] (ref [58]) it was 16.2^e.
